Screening results (PubChem BioAssay)
Most compounds without a hit are left out; they make up all but 4.5% or so of the library.
UPR XBP1 act: activators of adaptive arm of unfolded protein response (XBP1); CHO-XBP1 luciferase reporter, IRE1-XBP1 UPR activation, luminescence; percent of tunicamycin response, DMSO as zero; activation, % at 20 µM; 330,000 compounds, 0.33% hits;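 active = versus positive control, 20 µM dose yields 30% or more activation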;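 also: 100% = tunicamycin at 10 µg/mL and 0% = DMSO only wells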
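Signal: luciferase luminescence; Assay system: CHO-XBP1 luciferase reporter cells; Amount: one thousand reporter cells per well; Dosing: 20 µM single concentration, DMSO 1%; Benchmarks: high control tunicamycin 10 µg/mL final, low control DMSO vehicle only; Schedule: 6 h compound exposure at 37 °C, 5% CO2; Evaluation: percent activation relative to tunicamycin reference.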
NS3 helicase inh: blocks Hepatitis C virus NS3 helicase unwinding. NS3 helicase DNA unwinding, Cy5 molecular beacon fluorescence. 290,000 compounds, 0.56% hits. inhibition, % at 10.9 µM;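 active = inhibition above the mean of all tested compounds plus 3 SD, set per campaign, cut at about 35% in these data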;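 also: 0% = DMSO wells and 100% = thioflavine S control wells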
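Control set: DMSO versus 110 µM thioflavine S; Material: NS3 helicase fragment of HCV; Measured by: Cy5 fluorescence at 0 and 60 min, beacon hairpin quenching; Read-out basis: percent inhibition from t60/t0 fluorescence ratio; Times: reaction time 60 min, 25 °C; Repeats: single replicate; Compound dosing: single dose, 10.9 µM nominal final, DMSO 0.8% final.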
p97 ATPase inh: inhibitors of human p97 ATPase; P55072; recombinant p97 ATPase, Kinase-Glo ATP luminescence, 3 h; inhibition, % at 8 µM; 220,000 compounds, 0.42% hits; AID 1481; in the data active = inhibition above about 15%;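 also: 0% = DMSO vehicle and 100% = wells lacking enzyme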
CHOP UPR activ: activators of apoptotic arm of unfolded protein response (CHOP) | CHO-CHOP luciferase reporter, UPR activation, luminescence; percent of tunicamycin response over DMSO baseline | activation, % at 10 µM | 330,000 compounds, 0.34% hits | AID 449763;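 active = at 10 µM dose, activation of 40% or more, normalized to positive control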;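 also: 100% = tunicamycin at 10 µg/mL and 0% = DMSO alone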
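Test system: CHO-CHOP cells, stable luciferase reporter of PERK-eIF2a-CHOP signalling | Quantity: 500 CHO-CHOP cells per well | Buffer or medium: F12 plus 10% serum | Compound dosing: 10 µM single point, 0.5% DMSO | Schedule: 6 h compound treatment, 37 °C | Signal: Luciferase luminescence | Control set: Tunicamycin high control, DMSO low control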
CHOP inh: blocks CHOP induction under ER stress; CHO-K1 CHOP-promoter luciferase, tunicamycin-induced, 15-18 h; inhibition, % at 10 µM; 220,000 compounds, 3.8% hits; AID 2732;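 active = compounds that reduced the stress-induced luciferase reporter signal by more than about 70% of percent inhibition, limit read from the data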;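 also: 0% = tunicamycin plus vehicle and 100% = wells without tunicamycin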
PfM18AAP inh-1: blocks P. falciparum M18 aspartyl aminopeptidase | recombinant PfM18AAP, H-Glu-NHMec fluorogenic cleavage | inhibition, % at 7.35 µM | 290,000 compounds, 1.2% hits;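 active = inhibition above the campaign mean inhibition over all tested compounds plus 3 SD, cut at about 28% in these data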;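 also: 0% = plate median of test compound wells and 100% = 2 mM ZnCl2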
PfM18AAP inh-2: confirmation of Plasmodium falciparum M18 aspartyl aminopeptidase inhibitors | shares compounds with PfM18AAP inh-1 | recombinant PfM18AAP, H-Glu-NHMec fluorogenic cleavage | inhibition, % at 7.35 µM | 2,400 compounds, 28% hits | AID 2170;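 active = mean inhibition over replicate wells above the hit cutoff set for the earlier primary screen, cut at about 29% in these data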;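 also: 0% = median of test compound wells and 100% = 2 mM ZnCl2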
CTSL1 counter: counter-screen for PFM18AAP inhibitors: confirmation of human cathepsin L inhibitors; inhibition, % at 5.96 µM; purified cathepsin L1, Z-Leu-Arg-MCA fluorescence; AID 2178; 2,400 tested, under 10 active; shares compounds with PfM18AAP inh-1;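 active = average inhibition across replicates above the hit cutoff set in the earlier primary screen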;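 also: 0% = median of test compound wells and 100% = Z-Phe-Ala-diazomethylketone 1 µM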
Active calls of the source: *; . = no result given.

SMILES | UPR XBP1 act | NS3 helicase inh | p97 ATPase inh | CHOP UPR activ | CHOP inh | PfM18AAP inh-1 | PfM18AAP inh-2 | CTSL1 counter
O=C(O)c1cc(S(=O)(=O)O)cc(Nc2c3ccccc3nc3ccccc23)c1O | 0 | 0 | . | 0 | . | 35* | -27 | 0
CCOCCc1nn2c(=O)cc(CSCC(=O)Nc3ccccc3)nc2s1 | -4 | 19 | . | -2 | . | -3 | . | .
CCOc1c(Nc2ccccc2O)c(=O)c1=O | 0 | 4 | 2 | 0 | 7 | 35* | -28 | 1
Cc1cc(C)n(-c2cc(O)c(-n3nc(C)cc3C)cc2O)n1 | -2 | 4 | 0 | 4 | -4 | 46* | 24 | 5
C=CCNC(=S)/N=c1/ccccn1CCC | 0 | 5 | 4 | 0 | 2 | 6 | . | .
COc1ccc(/C=N/n2cnn(Cc3ccccc3Cl)c2=S)cc1 | -3 | 15 | 7 | 1 | 17 | 34* | -50 | -3
CCOc1ccc(C2/C(=C(/O)c3ccc4c(c3)CC(C)O4)C(=O)C(=O)N2CCCn2ccnc2)cc1OCC (configuration not stated) | -5 | -10 | . | 2 | . | -2 | . | .
O=C(Nc1ccccc1)C1(c2ccccc2)CC1(Cl)Cl (configuration not stated) | 1 | 1 | 3 | 0 | 0 | -1 | . | .
COc1cccc(C(=O)OCC(=O)Nc2sc3c(c2C(N)=O)CCC3)c1O | 2 | . | . | 1 | . | . | . | .
CSc1nc(=S)c2[nH]c(=S)[nH]c2[nH]1 | . | 5 | 5 | . | 6 | 46* | 40* | -3
COc1ccc(NC(=S)NNC(=S)Nc2cccc(C(F)(F)F)c2)cc1 | 1 | -22 | 1 | 0 | -8 | 42* | -19 | 0
Cc1cc(C)nc(NNC2=CC(=[N+]3CCCC3)CCC2)n1 | -1 | -2 | 4 | -1 | 15 | 57* | 45* | 3
Cc1cccc(NC(=S)Nn2cnnc2)c1C | -8 | 5 | 1 | 1 | 5 | 72* | 69* | 0
C=CCn1c(SCC(=O)Nc2cccc(S(=O)(=O)N(C)c3ccccc3)c2)nnc1C1CC1 | -3 | . | . | 2 | . | . | . | .
CCN1CCN(C(=S)Nc2ccc3nc(N4CCN(CC)CC4)cc(C)c3c2)CC1 | -1 | 7 | 0 | 1 | -1 | 8 | . | .
Cc1cc(OC(=O)c2cc([N+](=O)[O-])ccc2Cl)c([N+](=O)[O-])c(=O)[nH]1 | 0 | -1 | . | -1 | . | 2 | . | .
Cc1ccc(OCC(=O)Nn2cnnc2)c(Br)c1 | 2 | 15 | 4 | -1 | -17 | 66* | 57* | 5
CCOC(=O)/C(=C\c1ccccc1)NC(=O)c1ccccc1 | -2 | 8 | 5 | -1 | -20 | 1 | . | .
Cc1cc(C)cc(C(=O)n2cnnc2N)c1 | -3 | 17 | -5 | -2 | 3 | 48* | 59* | 5
Oc1ccccc1C=Nc1cccc2ccccc12 | -6 | 5 | . | -1 | . | 12 | . | .
CC1(C)CC(CC(=O)NNc2nc(-c3ccccc3)cs2)C(=O)O1 (configuration not stated) | -3 | 24 | -2 | -2 | 8 | 34* | -1 | -7
CCC1CCC2(CC1)NC(CO)(CO)CO2 (configuration not stated) | -2 | -15 | 5 | -1 | 12 | -1 | . | .
CC1Cc2ccccc2N1Cc1cc(=O)c(OCC(=O)NCCc2ccccc2)co1 (configuration not stated) | 2 | . | . | 1 | . | . | . | .
CCN1C(C)=C(C)S/C1=C1\SC(=S)N(N)C1=O | 0 | 14 | -2 | 0 | 8 | 76* | -20 | 2
O=S(=O)(Nn1cnnc1)c1ccc(F)cc1 | -1 | -23 | 2 | 1 | 9 | 42* | 48* | -6
CC(C)C(C(=O)NCC1CCCO1)N(Cc1ccccc1)C(=O)CNS(=O)(=O)c1ccccc1 (configuration not stated) | 3 | 17 | . | -1 | . | -5 | . | .
Clc1cc(Cl)cc(Nc2ncn[nH]2)c1 | 0 | 7 | -3 | 2 | 24 | 45* | 36* | -4
